From ChEMBL document CHEMBL1138853, “Synthesis and antituberculosis activity of a novel series of optically active 6-nitro-2,3-dihydroimidazo[2,1-b]oxazoles” (2006)
Converted amounts (≈) assume the structure as drawn.

Key:
[1] = test system: Mycobacterium tuberculosis; assay: Antituberculosis activity against rifampicin resistant Mycobacterium tuberculosis H37Rv; assay type: functional
Outline: (§1)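 Agar dilution on 7H11 plates with drug-susceptible and drug-resistant M. tuberculosis H37Rv strains grown in Middlebrook 7H9 broth. Frozen stocks (-80 °C) diluted to about 10⁶ CFU/mL and spotted with a multipoint inoculator onto drug-containing plates. Drugs dissolved in DMSO and serially diluted 2-fold in DMSO. Read-out: MIC.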

[2] = test system: Mycobacterium tuberculosis; assay: Antituberculosis activity against INH resistant Mycobacterium tuberculosis H37Rv; assay type: functional; outline: as §1

`C[C@]1(COc2ccc(N3CCOCC3)cc2)Cn2cc([N+](=O)[O-])nc2O1` was tested, and the MIC [1] was 0.39 µg/mL (≈ 1.08 µM) and the MIC [2] was 0.78 µg/mL (≈ 2.16 µM).

For `COc1ccc(OC[C@@]2(C)Cn3cc([N+](=O)[O-])nc3O2)cc1`, the MIC [1] was 0.05 µg/mL (≈ 0.164 µM) and the MIC [2] was 0.1 µg/mL (≈ 0.328 µM).

`C[C@]1(COc2ccc(N3CCC(Oc4ccc(C(F)(F)F)cc4)CC3)cc2)Cn2cc([N+](=O)[O-])nc2O1` gave an MIC [1] of 0.006 µg/mL (≈ 0.0116 µM) and an MIC [2] of 0.012 µg/mL (≈ 0.0231 µM).

`C[C@]1(COc2ccc(OC(F)(F)F)cc2)Cn2cc([N+](=O)[O-])nc2O1` was tested, and the MIC [1] was 0.2 µg/mL (≈ 0.557 µM) and the MIC [2] was 0.39 µg/mL (≈ 1.09 µM).

`C[C@]1(COc2ccccc2)Cn2cc([N+](=O)[O-])nc2O1` showed an MIC [1] of 0.05 µg/mL (≈ 0.182 µM) and an MIC [2] of 0.05 µg/mL (≈ 0.182 µM).

`Cc1ccc(OC2CCN(c3ccc(OC[C@@]4(C)Cn5cc([N+](=O)[O-])nc5O4)cc3)CC2)cc1` was tested, and the MIC [1] was 0.39 µg/mL (≈ 0.84 µM) and the MIC [2] was 0.39 µg/mL (≈ 0.84 µM).

`C[C@]1(COc2ccc(N3CCC(Oc4ccccc4)CC3)cc2)Cn2cc([N+](=O)[O-])nc2O1` showed an MIC [1] of 0.2 µg/mL (≈ 0.444 µM) and an MIC [2] of 0.39 µg/mL (≈ 0.866 µM).

In the case of `C[C@]1(COc2ccc(N3CC[S+]([O-])CC3)cc2)Cn2cc([N+](=O)[O-])nc2O1`, the MIC [1] is reported as 6.25 µg/mL (≈ 15.9 µM) and the MIC [2] is reported as 6.25 µg/mL (≈ 15.9 µM).

In the case of `C[C@]1(COc2ccc(N3CCC(Oc4cccc(OC(F)(F)F)c4)CC3)cc2)Cn2cc([N+](=O)[O-])nc2O1`, the MIC [1] is reported as 0.024 µg/mL (≈ 0.0449 µM) and the MIC [2] is reported as 0.024 µg/mL (≈ 0.0449 µM).

For `C[C@]1(COc2ccc(N3CCC(Oc4ccc(Cl)cc4)CC3)cc2)Cn2cc([N+](=O)[O-])nc2O1`, the MIC [1] was 0.024 µg/mL (≈ 0.0495 µM) and the MIC [2] was 0.05 µg/mL (≈ 0.103 µM).

`C[C@]1(COc2ccc(N3CCCCC3)cc2)Cn2cc([N+](=O)[O-])nc2O1` showed an MIC [1] of 0.39 µg/mL (≈ 1.09 µM) and an MIC [2] of 0.39 µg/mL (≈ 1.09 µM).

With `COc1ccc(OC2CCN(c3ccc(OC[C@@]4(C)Cn5cc([N+](=O)[O-])nc5O4)cc3)CC2)cc1` the MIC [1] was 0.2 µg/mL (≈ 0.416 µM) and the MIC [2] was 0.39 µg/mL (≈ 0.812 µM).

In the case of `C[C@]1(COc2ccc(N3CCC(Oc4ccc(F)cc4)CC3)cc2)Cn2cc([N+](=O)[O-])nc2O1`, the MIC [1] is reported as 0.2 µg/mL (≈ 0.427 µM) and the MIC [2] is reported as 0.39 µg/mL (≈ 0.832 µM).

`C[C@]1(COc2ccc(N3CCC(Oc4ccccc4OC(F)(F)F)CC3)cc2)Cn2cc([N+](=O)[O-])nc2O1` was tested, and the MIC [1] was 0.2 µg/mL (≈ 0.374 µM) and the MIC [2] was 0.39 µg/mL (≈ 0.73 µM).

Compound `C[C@]1(COc2ccc(C(F)(F)F)cc2)Cn2cc([N+](=O)[O-])nc2O1` has an MIC [1] of 0.1 µg/mL (≈ 0.291 µM) and an MIC [2] of 0.2 µg/mL (≈ 0.583 µM).

`Cc1ccc(OC[C@@]2(C)Cn3cc([N+](=O)[O-])nc3O2)cc1` showed an MIC [1] of 0.012 µg/mL (≈ 0.0415 µM) and an MIC [2] of 0.024 µg/mL (≈ 0.083 µM).

`C[C@]1(COc2ccc(N3CCSCC3)cc2)Cn2cc([N+](=O)[O-])nc2O1` gave an MIC [1] of 0.2 µg/mL (≈ 0.531 µM) and an MIC [2] of 0.39 µg/mL (≈ 1.04 µM).

In the case of `C[C@]1(COc2ccc(Cl)cc2)Cn2cc([N+](=O)[O-])nc2O1`, the MIC [1] is reported as 0.006 µg/mL (≈ 0.0194 µM) and the MIC [2] is reported as 0.012 µg/mL (≈ 0.0387 µM).

For `C[C@]1(COc2ccc(N3CCC(Oc4ccc(OC(F)(F)F)cc4)CC3)cc2)Cn2cc([N+](=O)[O-])nc2O1` [DELAMANID], the MIC [1] was 0.006 µg/mL (≈ 0.0112 µM) and the MIC [2] was 0.006 µg/mL (≈ 0.0112 µM).
